As a reminder, the IC50 is the concentration needed to halve the response being measured. As usually defined, the bioavailability is the share of a dose that reaches the circulation, judged against a reference dose that is usually intravenous. As a reminder, the half-life is how long it takes for the measured level to halve.

We go through 30 compounds from ChEMBL document CHEMBL1681711, “Discovery of a potent, orally bioavailable pyrimidine VLA-4 antagonist effective in a sheep asthma model” (Bioorg Med Chem Lett, 2011).

Active and inactive are the calls of the source. No cut-off for these calls is given here.

One data set has as its target Integrin alpha-4/beta-1 (Homo sapiens, UniProt P05556+P13612). Briefly: Inhibition of integrin alpha4beta1-mediated Jurkat cell adhesion to VCAM-1 by FACS analysis. The class given is cell-based. The gist of the method:
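α4β1-positive Jurkat cells were incubated with recombinant soluble VCAM-1, and binding of this ligand was measured by flow cytometry (FACS).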

The test system of data set [1] is Ovis aries. The data set can be described thus: Antiasthamatic activity in po dosed sheep asthma model assessed as prevention of carbachol-induced late phase hyperresponsiveness. It counts as functional. As to conditions: read-out: MED.
Data set [2] in a line: Oral bioavailability in Sprague-Dawley rat at 10 mg/kg. The class given is ADME, organism-based. The note with it: in vivo.
A short description of data set [3]: Drug excretion in Sprague-Dawley rat bile at 10 mg/kg, po. The class given is ADME, organism-based. Set-up: dose 10 mg/kg, route oral. As to conditions: read-out: Activity.
Data set [4] relates to Ovis aries. The data set can be described thus: Antiasthamatic activity in po dosed sheep asthma model assessed as prevention of carbachol-induced early phase hyperresponsiveness. As to conditions: read-out: MED. The class given is functional.
A short description of data set [5]: Clearance in cynomolgus monkey at 3 mg/kg, iv and 10 mg/kg, po. It counts as ADME, organism-based, Macaca fascicularis. The note with it: in vivo. In outline: (§1)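 Male monkeys in each arm; the compound was given at 3 mg/kg intravenously and at 10 mg/kg orally.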
A short description of data set [6]: Bioavailability in cynomolgus monkey at 3 mg/kg, iv and 10 mg/kg, po. It counts as ADME, organism-based, Macaca fascicularis. The note with it: in vivo. In outline:
as §1

A short description of data set [7]: Half life in Sprague-Dawley rat at 10 mg/kg, iv and po. As to conditions: in vivo. It counts as ADME, organism-based. Set-up: dose 10 mg/kg, route oral. The gist of the method:
(§2)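 Male rats in each arm; the compound was given at 10 mg/kg both intravenously and orally, with parameters taken from these two arms.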

The subject of a further data set is Rattus norvegicus. Briefly: Volume of distribution in Sprague-Dawley rat at 10 mg/kg, iv and po. The class given is ADME, organism-based. Also noted: dose 10 mg/kg, route oral. The note with it: in vivo. In outline: as §2
Data set [8] in a line: Bioavailability in Beagle dog at 3 mg/kg, iv and 10 mg/kg, po. The note with it: in vivo. It counts as ADME, organism-based, Canis lupus familiaris. In outline:
(§3)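 Male dogs in each arm; the intravenous arm used 3 mg/kg and the oral arm 10 mg/kg.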

Data set [9] relates to Ovis aries. Briefly: Antiasthamatic activity in sheep asthma model assessed as prevention of carbachol-induced hyperresponsiveness at 1 mg/kg, po. The class given is functional, organism-based. Also noted: dose 1 mg/kg.
The nature of data set [10]: Clearance in Beagle dog at 3 mg/kg, iv and 10 mg/kg, po. The note with it: in vivo. The class given is ADME, organism-based, Canis lupus familiaris. The gist of the method:
as §3

The nature of data set [11]: Half life in cynomolgus monkey at 3 mg/kg, iv and 10 mg/kg, po. As to conditions: in vivo. It counts as ADME, organism-based, Macaca fascicularis. The gist of the method: as §1
A short description of data set [12]: Bioavailability in Sprague-Dawley rat at 10 mg/kg, iv and po. It counts as ADME, organism-based. As to conditions: in vivo. In outline:
as §2

Data set [13] can be described thus: Half life in Beagle dog at 3 mg/kg, iv and 10 mg/kg, po. It counts as ADME, organism-based, Canis lupus familiaris. The note with it: in vivo. In outline: as §3
Data set [14] deals with Ovis aries. Briefly: Antiasthamatic activity in sheep asthma model assessed as prevention of carbachol-induced hyperresponsiveness at 0.3 mg/kg, po. The class given is functional, organism-based. Set-up: dose 0.3 mg/kg.
Data set [15] can be described thus: Volume of distribution in Beagle dog at 3 mg/kg, iv and 10 mg/kg, po. The note with it: in vivo. The class given is ADME, organism-based, Canis lupus familiaris. The gist of the method:
as §3

The nature of data set [16]: Volume of distribution in cynomolgus monkey at 3 mg/kg, iv and 10 mg/kg, po. The class given is ADME, organism-based, Macaca fascicularis. The note with it: in vivo. In outline: as §1

Integrin alpha-4/beta-1, sequence (P05556 whole entry): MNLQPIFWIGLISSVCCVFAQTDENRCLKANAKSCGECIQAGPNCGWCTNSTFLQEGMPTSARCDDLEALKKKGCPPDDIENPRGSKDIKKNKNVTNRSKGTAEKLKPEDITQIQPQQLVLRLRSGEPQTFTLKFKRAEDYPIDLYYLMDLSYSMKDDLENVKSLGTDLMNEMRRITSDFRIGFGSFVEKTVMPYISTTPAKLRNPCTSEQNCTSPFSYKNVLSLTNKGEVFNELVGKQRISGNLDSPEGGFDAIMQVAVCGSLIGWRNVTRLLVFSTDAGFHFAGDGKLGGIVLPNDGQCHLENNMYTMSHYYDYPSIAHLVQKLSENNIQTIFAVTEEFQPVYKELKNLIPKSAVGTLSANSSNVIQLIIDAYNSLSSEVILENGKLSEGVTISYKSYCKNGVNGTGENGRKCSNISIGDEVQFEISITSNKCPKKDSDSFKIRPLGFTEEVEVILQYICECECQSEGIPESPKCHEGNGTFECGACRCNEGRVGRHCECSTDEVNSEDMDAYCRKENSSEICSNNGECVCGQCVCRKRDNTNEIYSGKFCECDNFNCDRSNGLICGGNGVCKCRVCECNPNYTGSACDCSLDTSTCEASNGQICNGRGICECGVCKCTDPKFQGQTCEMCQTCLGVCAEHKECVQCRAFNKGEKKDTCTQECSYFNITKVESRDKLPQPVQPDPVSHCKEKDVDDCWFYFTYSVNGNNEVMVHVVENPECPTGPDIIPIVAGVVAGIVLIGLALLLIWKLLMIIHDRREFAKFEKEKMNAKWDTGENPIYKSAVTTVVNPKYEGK
Integrin alpha-4/beta-1, sequence (P13612 whole entry): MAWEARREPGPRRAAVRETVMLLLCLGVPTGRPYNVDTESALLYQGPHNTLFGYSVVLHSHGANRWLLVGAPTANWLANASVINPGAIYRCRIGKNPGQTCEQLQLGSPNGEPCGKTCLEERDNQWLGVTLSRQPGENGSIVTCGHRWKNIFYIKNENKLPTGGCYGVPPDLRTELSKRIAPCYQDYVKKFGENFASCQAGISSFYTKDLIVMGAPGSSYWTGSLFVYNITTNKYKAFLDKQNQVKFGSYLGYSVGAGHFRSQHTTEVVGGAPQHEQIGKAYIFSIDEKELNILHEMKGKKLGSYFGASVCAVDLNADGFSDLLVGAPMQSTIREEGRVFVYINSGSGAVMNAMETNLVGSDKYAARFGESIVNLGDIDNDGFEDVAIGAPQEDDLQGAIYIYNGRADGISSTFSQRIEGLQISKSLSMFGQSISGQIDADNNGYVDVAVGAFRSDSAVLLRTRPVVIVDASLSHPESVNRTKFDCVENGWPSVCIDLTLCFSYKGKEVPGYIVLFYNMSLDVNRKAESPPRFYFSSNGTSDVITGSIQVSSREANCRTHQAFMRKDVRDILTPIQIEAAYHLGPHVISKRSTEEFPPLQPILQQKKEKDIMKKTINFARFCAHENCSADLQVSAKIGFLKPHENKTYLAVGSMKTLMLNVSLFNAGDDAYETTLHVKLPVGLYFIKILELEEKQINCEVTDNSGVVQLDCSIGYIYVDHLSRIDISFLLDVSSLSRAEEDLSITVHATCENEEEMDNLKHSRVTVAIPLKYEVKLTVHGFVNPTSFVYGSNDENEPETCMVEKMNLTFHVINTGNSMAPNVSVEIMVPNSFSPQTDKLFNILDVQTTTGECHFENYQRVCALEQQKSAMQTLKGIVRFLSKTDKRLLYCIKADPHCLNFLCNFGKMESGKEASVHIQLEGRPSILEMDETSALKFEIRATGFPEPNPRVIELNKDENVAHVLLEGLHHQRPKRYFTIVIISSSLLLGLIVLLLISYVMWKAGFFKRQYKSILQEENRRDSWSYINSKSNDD

Turning to `CN(C)C(=O)Oc1ccc(C[C@H](Nc2ncncc2-c2cccs2)C(=O)O)cc1`, half-maximal inhibition against Integrin alpha-4/beta-1 (IC50) was put at 16 nM.
On the same count and under the same terms, the result for `Cc1noc(C)c1-c1cncnc1N[C@@H](Cc1ccc(OC(=O)N(C)C)cc1)C(=O)O` reads less than 1 nM.
Consider `Cc1ccsc1-c1cncnc1N[C@@H](Cc1ccc(OC(=O)N(C)C)cc1)C(=O)O`, for which, at Integrin alpha-4/beta-1, the concentration for half-maximal inhibition (IC50) stood at 5 nM.
With `CN(C)C(=O)Oc1ccc(C[C@H](NC(=O)c2ccccc2)C(=O)O)cc1`, the half-maximal inhibitory concentration (IC50) against Integrin alpha-4/beta-1 came out at 130 nM.
Still for that read-out and setting: the result for `CN(C)C(=O)Oc1ccc(C[C@H](Nc2ncncc2-c2ccccc2F)C(=O)O)cc1` reads 18 nM; that for `CN(C)C(=O)Oc1ccc(C[C@H](Nc2ncncc2-c2cccc(Cl)c2Cl)C(=O)O)cc1`, 77 nM; that for `CN(C)C(=O)Oc1ccc(C[C@H](Nc2ncncc2-c2c(F)cccc2F)C(=O)O)cc1`, 27 nM.
On Integrin alpha-4/beta-1, `CCN(C)c1ncc(-c2ccccc2C)c(N[C@@H](Cc2ccc(OC(=O)N(C)C)cc2)C(=O)O)n1` gave a half-maximal inhibitory concentration (IC50) of 5.3 nM.
Same read-out and setting: the same measure for `Cc1ccccc1-c1cnc(N(C)C2CC2)nc1N[C@@H](Cc1ccc(OC(=O)N(C)C)cc1)C(=O)O`: 20 nM; for `Cc1ccccc1-c1cnc(N(C)C2CCC2)nc1N[C@@H](Cc1ccc(OC(=O)N(C)C)cc1)C(=O)O`: 10 nM.
In the case of `Cc1ccccc1-c1cnc(N(C)C2CCCCC2)nc1N[C@@H](Cc1ccc(OC(=O)N(C)C)cc1)C(=O)O`, the minimal effective dose with Ovis aries [1] and in the data set with Ovis aries [4] was 10 mg/kg in each case. This compound also came in with a bioavailability in data set [2] of 26%. Besides, the dose excreted in data set [3] is less than 3%. On Integrin alpha-4/beta-1, this compound gave an IC50 of 20 nM.
With `Cc1ccccc1-c1cnc(N(C)CC(C)C)nc1N[C@@H](Cc1ccc(OC(=O)N(C)C)cc1)C(=O)O`, at Integrin alpha-4/beta-1, the IC50 was 7 nM.
`CN(C)C(=O)Oc1ccc(C[C@H](Nc2ncncc2-c2ccncc2)C(=O)O)cc1` registered an IC50 against Integrin alpha-4/beta-1 of 85 nM.
`COc1ccccc1-c1cncnc1N[C@@H](Cc1ccc(OC(=O)N(C)C)cc1)C(=O)O` showed an IC50 on Integrin alpha-4/beta-1 of 16 nM.
Compound `Cc1ccccc1-c1cnc(N(C)C)nc1N[C@@H](Cc1ccc(OC(=O)N(C)C)cc1)C(=O)O` had a half-inhibitory concentration (IC50) on Integrin alpha-4/beta-1 of 29 nM.
Same read-out and setting: the same measure for `CN(C)C(=O)Oc1ccc(C[C@H](Nc2ncncc2-c2ccccc2C(F)(F)F)C(=O)O)cc1`: 90 nM; for `CN(C)C(=O)Oc1ccc(C[C@H](Nc2ncncc2-c2ccccc2)C(=O)O)cc1`: 300 nM.
Same read-out and setting: the result for `Cc1ccccc1-c1cnc(N2CCCCC2)nc1N[C@@H](Cc1ccc(OC(=O)N(C)C)cc1)C(=O)O` reads 32 nM; that for `CN(C)C(=O)Oc1ccc(C[C@H](Nc2ncnc3ccccc23)C(=O)O)cc1`, 190 nM.
In turn, `CCCN(CC)c1ncc(-c2ccccc2C)c(N[C@@H](Cc2ccc(OC(=O)N(C)C)cc2)C(=O)O)n1` registered a half-maximal inhibitory concentration (IC50) at Integrin alpha-4/beta-1 of 4.9 nM.
The same measure, in the same setting: the same measure for `CCN(CC)c1ncc(-c2ccccc2C)c(N[C@@H](Cc2ccc(OC(=O)N(C)C)cc2)C(=O)O)n1`: 5.7 nM.
The same measure, in the same setting: the result for `Cc1ccccc1-c1cncnc1N[C@@H](Cc1ccc(OC(=O)N(C)C)cc1)C(=O)O` reads 25 nM; that for `Cc1cc(C)c(-c2cncnc2N[C@@H](Cc2ccc(OC(=O)N(C)C)cc2)C(=O)O)c(C)c1`, 100 nM.
Same read-out and setting: the same measure for `CN(C)C(=O)Oc1ccc(C[C@H](Nc2ncncc2-c2cccnc2)C(=O)O)cc1`: 130 nM.
The compound `CN(C)C(=O)Oc1ccc(C[C@H](Nc2nc(N(C)C3CCCCC3)nc3ccccc23)C(=O)O)cc1` had an IC50 against Integrin alpha-4/beta-1 of 8 nM.
In the case of `CN(C)C(=O)Oc1ccc(C[C@H](Nc2ncncc2-c2cccc([N+](=O)[O-])c2)C(=O)O)cc1`, the concentration for half-maximal inhibition (IC50) at Integrin alpha-4/beta-1 came to 180 nM.
On Integrin alpha-4/beta-1, `CN(C)C(=O)Oc1ccc(C[C@H](Nc2ncncc2-c2ccc[nH]2)C(=O)O)cc1` registered an IC50 of 75 nM.
The same measure, in the same setting: the result for `Cc1ccccc1-c1cnc(N(C)c2ccc(Cl)cc2)nc1N[C@@H](Cc1ccc(OC(=O)N(C)C)cc1)C(=O)O` reads 107 nM.
`CCN(CC)c1ncc(-c2c(C)noc2C)c(N[C@@H](Cc2ccc(OC(=O)N(C)C)cc2)C(=O)O)n1`: the clearance in data set [5] was 13.5 mL/min/kg; in data set [10] it was 6.73 mL/min/kg. Also, the bioavailability was determined as 16% in [6], 59% in data set [8] and 19% in data set [12]. For the same compound, the half-life in [7] was 84 min; in data set [11], 66 min; in data set [13] it was 54 min. Moreover, the figures for the Vd (in the data set on Rattus norvegicus; in data set [15]; in data set [16]) were 346 mL/kg, 0.524 L/kg and 1.29 L/kg, respectively. The result in the data set on Ovis aries [9] was Active. In the data set with Ovis aries [14], the outcome was inactive.
On Integrin alpha-4/beta-1, `Cc1ccccc1-c1cnc(N(C)C2CCN(C)CC2)nc1N[C@@H](Cc1ccc(OC(=O)N(C)C)cc1)C(=O)O` showed an IC50 of 68 nM.
